Results published in article PMC2871064 (Cancer research, 2010).
Like-named read-outs stand apart in the source and are kept apart here.

Assays:
[1] = test system: A375 xenografts; assay: Tissue distribution in mice bearing A375 xenografts; format: in vivo, NCr^nu/nu mice; details: A375 xenograft mice; for Tissue distribution: Blood: tail vein
Summary of the method: (§1)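 Male athymic NCr nu/nu mice received 0.25 mL of cells (8 × 10⁶/mL in 1:1 D-PBS-glucose-pyruvate/Matrigel) into the right hind flank. Tumours were used at 100–500 mm³ (~21 days). Tail-vein bolus of ~74 KBq tracer in 0.05 mL; n = 5 per time point. Mice were killed by CO₂ at 1, 4 and 24 h. Organs and tumour were weighed wet and gamma-counted; results are %ID/g, mean ± SD.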

[2] = test system: SK-MEL-3 xenografts; assay: Tissue distribution in mice bearing SK-MEL-3 xenografts; format: in vivo, NCr^nu/nu mice; details: SK-MEL-3 xenograft mice; for Tissue distribution: Blood: tail vein
Summary of the method: as §1

[3] = test system: SK-MEL-3 tumors; assay: Effect of [^131I]MIP-1145 on SK-MEL-3 tumor growth and survival; format: in vivo, athymic nude mice; details: multiple doses, 25 MBq or 2.5 GBq/m^2
[4] = Projected human dosimetry extrapolated from cynomolgus monkey scintigraphy; format: in vivo, cynomolgus monkeys
Summary of the method: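 Regions of interest (total body, lung, kidney, thyroid, eye) were drawn on anterior/posterior monkey images at each time point. Uptake was normalised to % total body dose, with the first pre-voiding image set as 100%. Time integrals went into OLINDA/EXM: adult male phantom, 4.8 h bladder voiding interval, unit-density sphere model for eye. The intestine margin is referenced to a 45 Gy limit at 4.7 GBq/70 kg.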

[5] = test system: B16F10 xenografts; details: cited from earlier work
[6] = Monte Carlo simulation of radiation dose to human eye substructures; details: human projection
[7] = Pharmacokinetics and gamma camera imaging in cynomolgus monkeys; format: in vivo
Summary of the method: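 Four cynomolgus monkeys (2 female, 2 male), Telazol-anaesthetised, received 185 MBq radiotracer iv without thyroid blockade. Serial anterior/posterior gamma-camera imaging was performed. Blood was drawn at 5, 30, 60, 120 and 360 min and at 24, 48 and 72 h. Urine was pooled over 0–6, 6–24, 24–48 and 48–72 h. Analysis was non-compartmental, with CL = dose/AUC and Vss = MRT × CL.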

[8] = at anticipated human dose 4.7 GBq/70 kg patient
[9] = extrapolated from cynomolgus monkeys
[10] = both, cynomolgus monkey, blood, iv, 185 MBq

CCN(CC)CCNC(=O)c1cc(I)c(NC(=O)c2ccc(F)cc2)cc1OC [[^131I]MIP-1145, N-(2-diethylamino-ethyl)-4-(4-fluoro-benzamido)-5-iodo-2-methoxy-benzamide]
Tissue distribution: Adipose ([1]; 1 hour): 1.56 ± 0.23 %ID/g
Tissue distribution: Bone ([1]; 1 hour): 1.34 ± 0.12 %ID/g
Tissue distribution: Brain ([1]; 1 hour): 0.60 ± 0.17 %ID/g
Tissue distribution: Heart ([1]; 1 hour): 1.96 ± 0.33 %ID/g
Tissue distribution: Kidneys ([1]; 1 hour): 14.26 ± 2.73 %ID/g
Tissue distribution: Large Intestine ([1]; 1 hour): 2.69 ± 0.49 %ID/g
Tissue distribution: Liver ([1]; 1 hour): 6.79 ± 1.33 %ID/g
Tissue distribution: Lungs ([1]; 1 hour): 9.81 ± 0.88 %ID/g
Tissue distribution: Skeletal Muscle ([1]; 1 hour): 1.03 ± 0.09 %ID/g
Tissue distribution: Small Intestine ([1]; 1 hour): 9.19 ± 3.32 %ID/g
Tissue distribution: Spleen ([1]; 1 hour): 4.54 ± 1.34 %ID/g
Tissue distribution: Stomach ([1]; 1 hour): 6.22 ± 2.34 %ID/g
Tissue distribution: Testes ([1]; 1 hour): 1.58 ± 0.22 %ID/g
Tissue distribution: Tumor ([1]; 1 hour): 2.38 ± 0.75 %ID/g
Tissue distribution: Blood ([1]; 1 hour post-injection): 0.46 ± 0.05 %ID/g
Tissue distribution: Adipose ([1]; 4 hours): 1.10 ± 0.46 %ID/g
Tissue distribution: Bone ([1]; 4 hours): 0.74 ± 0.07 %ID/g
Tissue distribution: Brain ([1]; 4 hours): 0.16 ± 0.01 %ID/g
Tissue distribution: Heart ([1]; 4 hours): 1.04 ± 0.06 %ID/g
Tissue distribution: Kidneys ([1]; 4 hours): 8.53 ± 1.20 %ID/g
Tissue distribution: Large Intestine ([1]; 4 hours): 13.81 ± 5.14 %ID/g
Tissue distribution: Liver ([1]; 4 hours): 4.30 ± 0.45 %ID/g
Tissue distribution: Lungs ([1]; 4 hours): 7.24 ± 1.31 %ID/g
Tissue distribution: Skeletal Muscle ([1]; 4 hours): 0.58 ± 0.12 %ID/g
Tissue distribution: Small Intestine ([1]; 4 hours): 12.44 ± 2.02 %ID/g
Tissue distribution: Spleen ([1]; 4 hours): 2.57 ± 0.51 %ID/g
Tissue distribution: Stomach ([1]; 4 hours): 4.57 ± 1.77 %ID/g
Tissue distribution: Testes ([1]; 4 hours): 0.90 ± 0.13 %ID/g
Tissue distribution: Tumor ([1]; 4 hours): 1.19 ± 0.07 %ID/g
Tissue distribution: Blood ([1]; 4 hours post-injection): 0.26 ± 0.04 %ID/g
Tissue distribution: Adipose ([1]; 24 hours): 0.13 ± 0.12 %ID/g
Tissue distribution: Bone ([1]; 24 hours): 0.03 ± 0.02 %ID/g
Tissue distribution: Brain ([1]; 24 hours): 0.01 ± 0.00 %ID/g
Tissue distribution: Heart ([1]; 24 hours): 0.02 ± 0.02 %ID/g
Tissue distribution: Kidneys ([1]; 24 hours): 0.21 ± 0.08 %ID/g
Tissue distribution: Large Intestine ([1]; 24 hours): 1.35 ± 0.36 %ID/g
Tissue distribution: Liver ([1]; 24 hours): 0.32 ± 0.06 %ID/g
Tissue distribution: Lungs ([1]; 24 hours): 0.37 ± 0.15 %ID/g
Tissue distribution: Skeletal Muscle ([1]; 24 hours): 0.02 ± 0.01 %ID/g
Tissue distribution: Small Intestine ([1]; 24 hours): 0.59 ± 0.24 %ID/g
Tissue distribution: Spleen ([1]; 24 hours): 0.15 ± 0.20 %ID/g
Tissue distribution: Stomach ([1]; 24 hours): 0.67 ± 0.27 %ID/g
Tissue distribution: Testes ([1]; 24 hours): 0.16 ± 0.05 %ID/g
Tissue distribution: Tumor ([1]; 24 hours): 0.04 ± 0.02 %ID/g
Tissue distribution: Blood ([1]; 24 hours post-injection): 0.04 ± 0.02 %ID/g
Tissue distribution: Adipose ([2]; 1 hour): 4.15 ± 2.89 %ID/g
Tissue distribution: Bone ([2]; 1 hour): 1.71 ± 0.28 %ID/g
Tissue distribution: Brain ([2]; 1 hour): 0.82 ± 0.06 %ID/g
Tissue distribution: Heart ([2]; 1 hour): 2.36 ± 0.18 %ID/g
Tissue distribution: Kidneys ([2]; 1 hour): 16.55 ± 0.52 %ID/g
Tissue distribution: Large Intestine ([2]; 1 hour): 2.93 ± 0.54 %ID/g
Tissue distribution: Liver ([2]; 1 hour): 7.94 ± 1.12 %ID/g
Tissue distribution: Lungs ([2]; 1 hour): 9.70 ± 1.28 %ID/g
Tissue distribution: Skeletal Muscle ([2]; 1 hour): 1.39 ± 0.16 %ID/g
Tissue distribution: Small Intestine ([2]; 1 hour): 15.19 ± 1.50 %ID/g
Tissue distribution: Spleen ([2]; 1 hour): 7.26 ± 1.18 %ID/g
Tissue distribution: Stomach ([2]; 1 hour): 12.85 ± 2.53 %ID/g
Tissue distribution: Testes ([2]; 1 hour): 1.51 ± 0.18 %ID/g
Tissue distribution: Tumor ([2]; 1 hour): 3.77 ± 1.68 %ID/g
Tissue distribution: Blood ([2]; 1 hour post-injection): 0.75 ± 0.12 %ID/g
Tissue distribution: Adipose ([2]; 4 hours): 1.03 ± 0.26 %ID/g
Tissue distribution: Bone ([2]; 4 hours): 0.95 ± 0.14 %ID/g
Tissue distribution: Brain ([2]; 4 hours): 0.19 ± 0.02 %ID/g
Tissue distribution: Heart ([2]; 4 hours): 1.32 ± 0.18 %ID/g
Tissue distribution: Kidneys ([2]; 4 hours): 13.12 ± 2.68 %ID/g
Tissue distribution: Large Intestine ([2]; 4 hours): 18.91 ± 3.84 %ID/g
Tissue distribution: Liver ([2]; 4 hours): 5.18 ± 0.59 %ID/g
Tissue distribution: Lungs ([2]; 4 hours): 6.87 ± 1.33 %ID/g
Tissue distribution: Skeletal Muscle ([2]; 4 hours): 0.73 ± 0.16 %ID/g
Tissue distribution: Small Intestine ([2]; 4 hours): 17.21 ± 2.05 %ID/g
Tissue distribution: Spleen ([2]; 4 hours): 3.75 ± 0.60 %ID/g
Tissue distribution: Stomach ([2]; 4 hours): 10.74 ± 2.52 %ID/g
Tissue distribution: Testes ([2]; 4 hours): 1.07 ± 0.09 %ID/g
Tissue distribution: Tumor ([2]; 4 hours): 8.82 ± 3.55 %ID/g
Tumor:blood ratio ([2]; 4 hours post-injection): 25.2
Tissue distribution: Blood ([2]; 4 hours post-injection): 0.35 ± 0.04 %ID/g
Tissue distribution: Adipose ([2]; 24 hours): 0.09 ± 0.05 %ID/g
Tissue distribution: Bone ([2]; 24 hours): 0.09 ± 0.08 %ID/g
Tissue distribution: Brain ([2]; 24 hours): 0.01 ± 0.01 %ID/g
Tissue distribution: Heart ([2]; 24 hours): 0.04 ± 0.03 %ID/g
Tissue distribution: Kidneys ([2]; 24 hours): 0.51 ± 0.18 %ID/g
Tissue distribution: Large Intestine ([2]; 24 hours): 2.24 ± 0.67 %ID/g
Tissue distribution: Liver ([2]; 24 hours): 0.50 ± 0.07 %ID/g
Tissue distribution: Lungs ([2]; 24 hours): 0.29 ± 0.08 %ID/g
Tissue distribution: Skeletal Muscle ([2]; 24 hours): 0.03 ± 0.02 %ID/g
Tissue distribution: Small Intestine ([2]; 24 hours): 1.03 ± 0.24 %ID/g
Tissue distribution: Spleen ([2]; 24 hours): 0.12 ± 0.03 %ID/g
Tissue distribution: Stomach ([2]; 24 hours): 1.41 ± 0.53 %ID/g
Tissue distribution: Testes ([2]; 24 hours): 0.22 ± 0.02 %ID/g
Tissue distribution: Tumor ([2]; 24 hours): 5.91 ± 3.94 %ID/g
Tumor:blood ratio ([2]; 24 hours post-injection): 197
Tissue distribution: Blood ([2]; 24 hours post-injection): 0.03 ± 0.00 %ID/g
Duration of response [3]: over 125 days
Margin of lower large intestine dose below the allowable exposure limit of 45 Gy [4, 8]: 3.3 times
Radiation absorbed dose to the lower large intestine [4, 8]: 13.3 Gy
Radiation dose to the eye [4, 8]: 6.1 Gy
Effective Dose [4, 9]: 1.40E+00 ± 6.30E-01 mGy/MBq
Effective Dose Equivalent [4, 9]: 9.20E-01 ± 3.70E-01 mGy/MBq
Projected human organ radiation absorbed dose: Brain [4, 9]: 7.00E-02 ± 1.50E-02 mGy/MBq
Projected human organ radiation absorbed dose: Breasts [4, 9]: 6.40E-02 ± 1.40E-02 mGy/MBq
Projected human organ radiation absorbed dose: Eyes [4, 9]: 1.30E+00 ± 6.70E-01 mGy/MBq
Projected human organ radiation absorbed dose: Gallbladder Wall [4, 9]: 1.20E-01 ± 1.90E-02 mGy/MBq
Projected human organ radiation absorbed dose: Heart Wall [4, 9]: 8.00E-02 ± 1.80E-02 mGy/MBq
Projected human organ radiation absorbed dose: Kidneys [4, 9]: 1.10E-01 ± 7.70E-02 mGy/MBq
Projected human organ radiation absorbed dose: Liver [4, 9]: 8.60E-02 ± 1.70E-02 mGy/MBq
Projected human organ radiation absorbed dose: Lungs [4, 9]: 6.70E-02 ± 2.00E-02 mGy/MBq
Projected human organ radiation absorbed dose: Muscle [4, 9]: 8.80E-02 ± 1.60E-02 mGy/MBq
Projected human organ radiation absorbed dose: Osteogenic Cells [4, 9]: 1.60E-01 ± 3.30E-02 mGy/MBq
Projected human organ radiation absorbed dose: Ovaries [4, 9]: 2.00E-01 ± 1.90E-02 mGy/MBq
Projected human organ radiation absorbed dose: Pancreas [4, 9]: 9.20E-02 ± 1.90E-02 mGy/MBq
Projected human organ radiation absorbed dose: Red Marrow [4, 9]: 8.70E-02 ± 1.40E-02 mGy/MBq
Projected human organ radiation absorbed dose: Skin [4, 9]: 6.60E-02 ± 1.40E-02 mGy/MBq
Projected human organ radiation absorbed dose: Small Intestine [4, 9]: 3.40E-01 ± 1.80E-02 mGy/MBq
Projected human organ radiation absorbed dose: Spleen [4, 9]: 8.50E-02 ± 1.80E-02 mGy/MBq
Projected human organ radiation absorbed dose: Stomach Wall [4, 9]: 9.80E-02 ± 1.80E-02 mGy/MBq
Projected human organ radiation absorbed dose: Testes [4, 9]: 8.60E-02 ± 1.60E-02 mGy/MBq
Projected human organ radiation absorbed dose: Thymus [4, 9]: 7.80E-02 ± 1.70E-02 mGy/MBq
Projected human organ radiation absorbed dose: Uterus [4, 9]: 1.50E-01 ± 1.80E-02 mGy/MBq
Projected human radiation absorbed dose: Total Body [4, 9]: 1.00E-01 ± 1.60E-02 mGy/MBq
Projected human organ radiation absorbed dose: Adrenals ([4]; extrapolated from cynomolgus monkeys, adult male phantom): 8.50E-02 ± 1.80E-02 mGy/MBq
Projected human organ radiation absorbed dose: Urinary Bladder Wall ([4]; extrapolated from cynomolgus monkeys, 4.8 hour voiding interval): 6.20E-01 ± 4.10E-02 mGy/MBq
Projected human organ radiation absorbed dose: LLI Wall ([4]; extrapolated from cynomolgus monkeys, lower large intestine): 2.80E+00 ± 1.80E-02 mGy/MBq
Projected human organ radiation absorbed dose: ULI Wall ([4]; extrapolated from cynomolgus monkeys, upper large intestine): 1.10E+00 ± 1.50E-02 mGy/MBq
Projected human organ radiation absorbed dose: Thyroid ([4]; extrapolated from cynomolgus monkeys, without thyroid blockade): 1.80E+01 ± 1.30E+01 mGy/MBq
Therapeutic dose supported as safe for administration ([4]; human projection, dose-limiting organ lower large intestine): up to 16.2 GBq
Projected human radiation absorbed dose: all other organs ([4]; organs other than thyroid, large intestine and eyes): 0.064-1.1 mGy/MBq
Tumor uptake ([5]; specific activity 55.5 GBq/mmol): 9.28 ± 2.24 %ID/g
Tumor uptake ([5]; specific activity 55.5 TBq/mmol): 10.17 ± 1.81 %ID/g
Administered activity needed to reach the lens TD5/5 of 10 Gy for cataracts [6]: 7.7 GBq
Administered activity needed to reach the retina TD5/5 of 45 Gy for retinopathy [6]: 20.8 GBq
MRT [7, 10]: 47 ± 5 h
Vd [7, 10]: 19 ± 3 L
clearance [7, 10]: 6.67 mL/min
Injected dose recovered in the urine ([7]; cynomolgus monkeys, by 72 hours post-injection): 28%
